Bioassay records deposited in PubChem by Broad Institute.
CAL PDZ FP-1: blocks peptide binding to human CAL PDZ domain | 330,000 compounds, 0.02% hits | AID 504414 | inhibition, % at 20 µM | purified CAL PDZ, TMR-peptide fluorescence polarization, 1 h;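 active means highest replicate inhibition of at least 40%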
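Material: tagged CAL PDZ protein CerCALP, purified; buffer or medium: sodium phosphate/NaCl buffer pH 7.4 with TCEP, IgG, Thesit; also added: fluorescent TMR peptide probe; schedule: 1 h incubation at room temperature before polarization reading; technique: fluorescence polarization from S- and P-plane intensities, G-factor corrected; control set: unlabelled peptide and DMSO controls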
Glyco luc inh: blocks N-linked glycosylation in D54 reporter cells; D54 ERlucT glycosylation luciferase reporter, 24 h; percent of 100 nM tunicamycin response; reporter increase, % at 12.5 µM; 360,000 compounds, 0.23% hits; AID 588692;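 active means mean luciferase reporter signal, scaled so untreated is 0 and the glycosylation-blocking control 100, at or above a set limit in every replicate; inconclusive means mean reaches the limit but not every replicate does; inactive means mean below the limit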;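 further: luciferase carries N-glycosylation sites so blocking glycosylation raises the light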
CAL PDZ FP-2: blocks peptide binding to the human CAL PDZ domain; inhibition, % at 24.9 µM; purified CAL PDZ, TMR-peptide fluorescence polarization, 1 h; 300,000 compounds, 0.92% hits; Q9HD26; AID 602252;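 active means mean inhibition of at least 30% with at least half of replicates also reaching 30%; inconclusive means no clear call, values can overlap the other calls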
CDK5 p35 inh: inhibitors of human CDK5/p35 kinase. Q00535+Q15078. inhibition, % at 10 µM. 330,000 compounds, 0.01% hits. Recombinant CDK5/p35, ADP-Glo luminescence, 60 min. AID 488839;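 active means highest replicate inhibition of at least 50% and at least 75% of replicates reaching 50%; inconclusive means only one of the two criteria met; inactive means both criteria failed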
Target sequence (Q00535 whole entry, looked up): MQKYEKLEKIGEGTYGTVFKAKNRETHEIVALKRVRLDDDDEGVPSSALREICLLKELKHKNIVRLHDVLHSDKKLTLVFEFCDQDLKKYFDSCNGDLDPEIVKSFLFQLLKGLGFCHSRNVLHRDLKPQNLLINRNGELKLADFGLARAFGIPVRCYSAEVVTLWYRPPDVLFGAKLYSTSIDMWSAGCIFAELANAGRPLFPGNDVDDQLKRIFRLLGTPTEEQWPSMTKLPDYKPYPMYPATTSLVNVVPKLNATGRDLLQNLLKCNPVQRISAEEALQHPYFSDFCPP
Target sequence (Q15078 whole entry, looked up): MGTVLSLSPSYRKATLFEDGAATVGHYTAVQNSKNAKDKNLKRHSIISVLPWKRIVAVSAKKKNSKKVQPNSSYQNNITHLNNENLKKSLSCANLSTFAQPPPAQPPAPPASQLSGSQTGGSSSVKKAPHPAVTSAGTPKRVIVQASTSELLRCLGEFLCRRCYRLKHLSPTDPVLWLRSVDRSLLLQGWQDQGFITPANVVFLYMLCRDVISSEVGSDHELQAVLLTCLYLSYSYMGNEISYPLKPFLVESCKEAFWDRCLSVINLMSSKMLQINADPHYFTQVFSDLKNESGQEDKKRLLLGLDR
Vif imaging: HIV Vif inhibition | HEK293T cells, Vif self-association by quenched fluorescence, imaging, 24 h | inhibition, % at 7.49 µM | 340,000 compounds, 0.35% hits; in the data active means inhibition above about 50%, passing the limit was not always enough; inconclusive means no clear call, values can overlap the other calls; inactive means below about 31%
PvdQ acylase: blocks Pseudomonas aeruginosa PvdQ acylase activity; inhibition, % at 10 µM; purified PvdQ acylase, fluorescence plate reader; 340,000 compounds, 0.063% hits; in the data active means inhibition above about 30%, passing the limit was not always enough; inconclusive means no clear call, values can overlap the other calls
Of the large screens only hits and unclear results are named; the others gave an inactive call; ! = repeats disagree. An excerpt weighted towards active compounds, which were near 1.4% of everything screened.

O=C(Oc1coc(CSc2ncccn2)cc1=O)c1ccccc1[N+](=O)[O-]	CAL PDZ FP-2 82
CCN(CC)CCOC(=O)c1ccc(NC(=O)CSc2nnc(-c3cccs3)n2CC)cc1	CAL PDZ FP-2 61
Cc1cc(C(=O)N2CCCC(N3CCN(c4ccccc4C)CC3)C2)n(C)n1 (stereo unspecified)	CAL PDZ FP-2 31
O=C(/C=C/c1c[nH]c2ccccc12)c1cccc2ccccc12	Glyco luc inh 30
CC1CCCN(C(=O)COC(=O)/C=C/c2ccc(C(F)(F)F)cc2)C1 (stereo unspecified)	CAL PDZ FP-2 72
CCOC(=O)/C=C1/SCC(=O)N1Cc1ccc(Br)cc1	none
CCN(C[C@H]1N[C@@](CC)(C(=O)OC)[C@H]2C(=O)N(Cc3ccccc3)C(=O)[C@@H]12)C(=O)NC(C)C	none
CN1CCC(NC(=O)c2cccc(Oc3ccccc3)c2)CC1	none (no result: CAL PDZ FP-2)
Cc1ccc(S(=O)(=O)N2CCOC2CNC(=O)C(=O)NCCCc2ccccc2)cc1 (stereo unspecified)	none
Cc1nc(N2CCOCC2)c2cc(-c3ccccc3)sc2n1	Vif imaging inconclusive
CC(=O)C1=C(C)NC(SCC(=O)c2ccc(Cl)cc2)=C(C#N)C1c1ccco1 (stereo unspecified)	Vif imaging 57.7
Cc1ccc(S(=O)(=O)Nc2ccc3c(c2)nc(CCN2CCOCC2)n3C)cc1	CAL PDZ FP-2 32
O=C(c1cn(Cc2ccccc2)nc1-c1ccccc1)N1CCN(c2ccccn2)CC1	Glyco luc inh 50.9
CCOc1ccc(OCCC(=O)N(CCC2=CCCCC2)c2c(N)n(Cc3ccccc3)c(=O)[nH]c2=O)cc1	none
COc1ccc(C(=O)c2sc(Nc3ccccc3)nc2N)cc1	none
COc1cc(/C=N/NC(=O)CCC(=O)NC2CCCCC2)ccc1C	Vif imaging 51 (no result: CAL PDZ FP-2)
COc1ccc(-c2coc3c(C(=O)Nc4cccc(C(C)=O)c4)cccc23)c(C)c1	Vif imaging 149.9 (no result: CAL PDZ FP-1, CAL PDZ FP-2, CDK5 p35 inh, PvdQ acylase)
COc1ccc(N2CCN(C(=O)COC(=O)/C=C/c3ccc(C(F)(F)F)cc3)CC2)cc1	none (no result: Vif imaging)
Cc1cccc(C)c1C(O)c1ncc(-c2ccccc2Cl)[nH]1 (stereo unspecified)	none (no result: CAL PDZ FP-1, CAL PDZ FP-2, CDK5 p35 inh, Vif imaging, PvdQ acylase)
CCCCC(=O)N(C)c1c(C)nc2ccc(C(=O)N(CC)CCN(C)C)cn12	none (no result: CAL PDZ FP-1, CAL PDZ FP-2, CDK5 p35 inh, PvdQ acylase)
Cc1csc(NC(=O)c2cncc(Br)c2)n1	none
Cc1c(N2C(=O)c3ccc(Br)cc3C2=O)c(=O)n(-c2ccccc2)n1C	CAL PDZ FP-2 36.3
COC(=O)c1sc(-c2ccc(Cl)cc2)cc1N	CAL PDZ FP-2 55.1
CCOC(=O)Nc1ccc2c(c1)ncn2C1CCCCC1	Vif imaging 81.6
NS(=O)(=O)c1cccc(NC(=O)Cn2nc(C(=O)O)c3ccccc3c2=O)c1	none
O=C1C=C(c2ccccc2)C(c2ccccc2)C1 (stereo unspecified)	CAL PDZ FP-1 47.8 (no result: CAL PDZ FP-2)
CN(C(=O)COc1ccc(Cl)cc1Br)C1CCCCC1	CAL PDZ FP-2 71
O=C(NCc1ccccc1)c1cc2ccccc2oc1=O	CAL PDZ FP-2 68
COC(=O)c1sccc1NC(=S)N1CCN(C)CC1	CAL PDZ FP-2 active
CCCCCCC(=O)N(O)C1CC(=O)N(c2ccc(C)cc2)C1=O (stereo unspecified)	Glyco luc inh 38 (no result: CAL PDZ FP-2)
O=C(C1CC1)N1CCc2cc(S(=O)(=O)NCCCN3CCCCC3)ccc21	none
O=Cc1cc(N=Nc2ccc(S(=O)(=O)O)cc2)ccc1O	none
Cc1ccc(NS(=O)(=O)c2cc3[nH]c(=O)c(=O)[nH]c3cc2C)c(C)c1	none
COc1c2c(c(OC)c3ccccc13)[C@@]1(OC2)O[C@H](CCO)C[C@H](O)[C@H]1O	none (no result: CAL PDZ FP-1, CAL PDZ FP-2, CDK5 p35 inh, Vif imaging, PvdQ acylase)
Cc1ccc(S(=O)(=O)c2cnc3cc(C)nn3c2N)cc1	none
COc1ccc(C(=O)NC2CCCCC2)cc1OC1CCN(C(C)C)CC1	none
Cc1cc(C(=O)Nc2ccc3ccccc3c2)c(C)o1	CAL PDZ FP-2 41.0
COc1ccccc1N(CC(=O)N1CCN(c2ccc(F)cc2)CC1)S(=O)(=O)c1ccc(C)cc1	CAL PDZ FP-2 55 (no result: Glyco luc inh, Vif imaging)
CCn1c(/C=C/c2ccc(F)cc2)nc2ccccc2c1=O	Vif imaging 60 (no result: CAL PDZ FP-2)
COc1ccc(CCNc2c3ccccc3nc3ccccc23)cc1OC	Glyco luc inh 84
